SENP1 FRET inh = inhibitors of human SENP1 SUMO protease catalytic domain | inhibition, % at 10 µM | 0.21% of 360,000 active | Q9P0U3 | recombinant SENP1 catalytic domain, CyPet-SUMO1-YPet FRET cleavage;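 active = inhibition at least 30% at 10 µM, raw YFP signal under a set limit, fluorescence ratio 0.5 to 1.5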
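material = recombinant human SENP1 catalytic domain, His6-tagged | quantity = 20 pM enzyme | reagent = 25 nM SUMO1 FRET substrate | compound dosing = 10 µM single point, 0.5% DMSO | timing = 50 min enzyme reaction, room temperature, light-protected | detection = FRET, CFP and YFP emission | control set = no-enzyme low, enzyme-DMSO high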
SENP6 block = blocks the human protease SENP6. Recombinant SENP6 catalytic domain, aminoluciferin luminescence. inhibition, % at 10 µM. 1.8% of 330,000 active;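 active = inhibition above about 50% at the single tested dose, limit read from the data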
Target sequence (Q9GZR1 628-1112 limits assumed): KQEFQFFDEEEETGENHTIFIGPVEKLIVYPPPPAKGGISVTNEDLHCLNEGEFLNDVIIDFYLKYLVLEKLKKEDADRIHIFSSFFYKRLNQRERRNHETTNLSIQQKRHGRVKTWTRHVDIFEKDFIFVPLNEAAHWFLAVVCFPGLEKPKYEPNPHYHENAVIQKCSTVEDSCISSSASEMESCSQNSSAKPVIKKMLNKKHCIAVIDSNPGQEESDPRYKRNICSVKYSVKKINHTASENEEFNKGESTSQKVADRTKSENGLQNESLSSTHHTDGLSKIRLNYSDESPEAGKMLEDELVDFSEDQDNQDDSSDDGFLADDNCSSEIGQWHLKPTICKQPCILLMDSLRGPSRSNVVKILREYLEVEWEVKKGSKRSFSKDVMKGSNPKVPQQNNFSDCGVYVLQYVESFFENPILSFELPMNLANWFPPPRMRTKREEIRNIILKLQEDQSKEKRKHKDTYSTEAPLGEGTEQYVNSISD
SENP8 block-1 = inhibitors of human SENP8 protease. Q96LD8. recombinant SENP8, Nedd8 substrate fluorescence. inhibition, % at 20 µM. 0.64% of 360,000 active. AID 602440; in the data active = inhibition mostly above about 40%, no sharp cut-off; inactive = mostly below about 27%
Target sequence (Q96LD8 whole entry, looked up): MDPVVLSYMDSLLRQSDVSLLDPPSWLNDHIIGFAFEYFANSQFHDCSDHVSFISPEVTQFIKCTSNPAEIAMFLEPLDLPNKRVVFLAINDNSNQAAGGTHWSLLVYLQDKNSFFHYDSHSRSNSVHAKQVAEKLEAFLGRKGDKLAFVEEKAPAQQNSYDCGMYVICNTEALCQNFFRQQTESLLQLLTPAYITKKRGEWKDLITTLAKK
SENP8 block-2 = blocks the human protease SENP8; purified SENP8, Z-RLRGG-aminoluciferin cleavage, luminescence; AID 2540; Q96LD8; 1.2% of 330,000 active; inhibition, % at 10 µM; in the data active = inhibition above about 50%
SENP7 inh = blocks the human protease SENP7. recombinant SENP7, Z-RLRGG-aminoluciferin luminescence, 40 min. 1.5% of 330,000 active. inhibition, % at 5 µM. Q9BQF6;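 active = inhibition above about 50% at the single test dose, limit read from the data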
Platelet DG rel = modulates dense granule release in human platelets. human platelet-rich plasma, SFLLRN dense granule ATP release, luminescence. inhibition, %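 (compounds screened at 7.5 µM in platelet-rich plasma)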. 0.22% of 300,000 active. AID 1663;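 active = mean replicate score, as percent of positive control, at or above 50; inconclusive = mean below 50 but at least one replicate at or above 50; inactive = mean and every replicate below 50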
SENP8 conf = confirmation of human SENP8 protease inhibitors | 40% of 6,200 active | inhibition, % at 12.5 µM | shares compounds with SENP7 inh | Recombinant SENP8, Z-RLRGG-aminoluciferin luminescence, 60 min;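 active = mean inhibition across replicates above about 50%, limit read from the data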
SENP6 conf = human SENP6 inhibition, confirmed | 58% of 6,200 active | inhibition, % at 12.5 µM | recombinant SENP6, Z-RLRGG-aminoluciferin luminescence | AID 488915 | shares compounds with SENP7 inh
SENP7 confirm = human SENP7 inhibition, confirmed; shares compounds with SENP7 inh; recombinant SENP7, Z-RLRGG-aminoluciferin luminescence, 40 min; inhibition, % at 12.5 µM; 69% of 6,200 active
Casp3 select = inhibits human caspase-3 in SENP selectivity test; shares compounds with SENP7 inh; 60% of 6,200 active; inhibition, % at 12.5 µM; purified caspase-3, Z-DEVD-aminoluciferin luminescence, 60 min;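 active = mean inhibition above about 50%, limit read from the data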
Luc interf = luminescence interference (SENP counter-screen). shares compounds with SENP7 inh. inhibition, % at 12.5 µM. 39% of 6,200 active. Pre-incubated SENP8/Z-RLRGG-aminoluciferin, luciferase luminescence interference;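 active = mean inhibition above about 50% when retested at one dose, limit read from the data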
Hits are given with their value; i = inactive; ? = inconclusive; nt = no result given. A selection: hits, their analogues and other compounds. The true share with any hit is near 2.6%.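 The calls were made as follows, unless noted: active = mean inhibition above about 50% in the one-dose retest (limit read from the data); inactive = the rest.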

SMILES	SENP1 FRET inh	SENP6 block	SENP8 block-1	SENP8 block-2	SENP7 inh	Platelet DG rel	SENP8 conf	SENP6 conf	SENP7 confirm	Casp3 select	Luc interf
Nc1cc(C(=O)O)c(N)c2c1C(=O)c1ccccc1C2=O	i	58.7	51.2	i	i	i	nt	nt	nt	nt	nt
CC(C)(C)c1ccc(OCCC(=O)Nc2cccc(S(=O)(=O)N3CCCCC3)c2)cc1	i	i	i	i	i	i	nt	nt	nt	nt	nt
CN(C)c1ccc(C=C2SC(=S)NC2=O)cc1	i	nt	i	nt	nt	nt	nt	nt	nt	nt	nt
O=C(Nc1cccc(-c2ccc(N3CCCCC3)nn2)c1)c1ccc(Br)o1	i	89	i	76	83	i	73	79	94	82	60
COc1ccccc1CNc1nc(Nc2cccc(-c3cnco3)c2)c2sccc2n1	i	nt	i	nt	nt	nt	nt	nt	nt	nt	nt
O=C(Nc1cccnc1)C1CC(=O)N(c2ccc(F)cc2)C1 (stereo unspecified)	i	i	i	i	i	i	nt	nt	nt	nt	nt
Cc1cc(Br)cn2c(Cc3ccsc3)c(C3CCCCC3)nc12	i	nt	i	nt	nt	nt	nt	nt	nt	nt	nt
CCOc1ccc(NC(=S)Nc2cccc3cnccc23)cc1	i	86.9	i	i	63.5	i	i	i	i	i	i
O=C(NCCc1cccc(Cl)c1)c1cccc([N+](=O)[O-])c1	i	i	i	i	i	i	nt	nt	nt	nt	nt
Cc1ccc(Nc2n[nH]c(C)c2[N+](=O)[O-])cc1	i	i	i	i	i	i	nt	nt	nt	nt	nt
Clc1cc(Cl)c2nc(N3CCOCC3)sc2c1	i	i	i	i	i	i	nt	nt	nt	nt	nt
c1ccc(-c2csc(Nc3ccccn3)n2)cc1	i	96	i	94	98	i	i	96	102	82	79
COc1cc(/C=C/c2ccc3cccc(O)c3n2)c(Br)cc1O	i	84	i	87	77	i	63	86	100	55	i
CCC(=O)Oc1ccc(-c2cnc3ccccc3n2)cc1	i	94	i	89	94	i	i	92	101	88	i
O=C(Nc1nnc(SCc2ccccc2)s1)c1cccc([N+](=O)[O-])c1	i	84	i	71	i	i	68	66	83	53	i
O=C(NCc1ccccc1)C(=O)NCC(c1ccco1)N1CCOCC1 (stereo unspecified)	i	i	i	i	i	i	nt	nt	nt	nt	nt
CCCCNC(=O)C1CCN(Cc2ccccn2)CC1	i	i	i	i	i	i	nt	nt	nt	nt	nt
Cc1cc(C(=O)N2CCN(S(=O)(=O)c3ccc(F)c(Cl)c3)CC2)c(C)o1	i	i	i	i	i	nt	nt	nt	nt	nt	nt
Cc1c(-c2ccc(Br)cc2)nc2ccccn12	i	95.6	i	87.9	89.9	i	i	88.5	99.6	88.0	88.6
Cc1ccc2nc(-c3cccc(NC(=O)c4ccco4)c3)[nH]c2c1	i	92	i	87	95	i	i	93	101	89	92
Cc1ccccc1N=Nc1c(C)[nH]n(C(N)=S)c1=O	i	82	i	60	i	i	i	i	i	i	i
c1csc(-c2nc(CN3CCSCC3)cs2)c1	i	80.5	i	74.1	87.8	i	80.2	79.9	96.4	93.5	86.2
COc1ccc(C(=O)NNC(=O)C(=O)Nc2ccc(C)cc2)cc1	i	i	i	i	i	i	nt	nt	nt	nt	nt
CC(C)(C)NC(=O)COc1ccc(-c2ccccc2)cc1	i	50.6	i	i	i	i	i	i	62.5	i	i
CNC(=S)Nc1ccc(C(N)=O)cc1	i	i	i	i	i	58.2	nt	nt	nt	nt	nt
SMILES	SENP1 FRET inh	SENP6 block	SENP8 block-1	SENP8 block-2	SENP7 inh	Platelet DG rel	SENP8 conf	SENP6 conf	SENP7 confirm	Casp3 select	Luc interf
Cc1ccc(S(=O)(=O)N2CCN(C(=O)CN3CCc4ccccc4C3)CC2)cc1	i	i	i	i	i	i	nt	nt	nt	nt	nt
CCOC(=O)c1ccc(NC(=O)NC2=NCCS2)cc1	i	nt	i	nt	nt	nt	nt	nt	nt	nt	nt
O=C(C(Cl)c1ccccc1)N1CCOCC1 (stereo unspecified)	i	i	i	i	i	i	nt	nt	nt	nt	nt
COc1cccc(-c2nc3ccc([N+](=O)[O-])cc3o2)c1	i	i	i	i	95	i	i	56	73	i	i
Clc1ccc(OCc2cn3ccccc3n2)c2ncccc12	i	i	i	i	i	i	nt	nt	nt	nt	nt
CN(C)c1ccc(/C=N/NC(=O)c2nonc2N)cc1[N+](=O)[O-]	i	i	i	i	55	i	i	i	76	75	59
CCOC(=O)c1ccc(COC(=O)c2ccc(-c3nnc(-c4ccccc4)o3)cc2)o1	i	53	i	i	i	?	i	i	i	59	51
Cc1ccc(NC(=O)CCNS(=O)(=O)c2ccc(Br)s2)cc1	i	i	i	i	i	i	nt	nt	nt	nt	nt
Cn1c(=NC(=O)c2ccco2)sc2ccccc21	i	67	i	i	52	i	54	56	84	79	i
COc1ccc(NC(=O)COC(=O)c2ccc(OC)c(S(=O)(=O)N3CCCC3)c2)cc1OC	i	i	i	i	i	nt	nt	nt	nt	nt	nt
COCCCNC(=O)C[C@@H]1C[C@@]2(C(=O)OC)CCCCC=C2N(CCc2ccc(OC)c(OC)c2)C1=O	i	nt	i	nt	nt	nt	nt	nt	nt	nt	nt
CC1(C(=O)O)CCN1C(=O)COc1ccc(Cl)cc1 (stereo unspecified)	i	nt	i	nt	nt	nt	nt	nt	nt	nt	nt
Nc1nc(-c2ccc3c(c2)CCCC3)cs1	i	79	i	53	56	nt	65	75	91	51	70
CCc1ccc(/C=N/NC(=O)c2ccccn2)cc1	i	83	i	79	83	i	87	87	98	94	86
CCOc1ccc(C(C)NC(=O)c2cc(=O)[nH]c3ccccc23)cc1OCC (stereo unspecified)	i	i	i	i	i	i	nt	nt	nt	nt	nt
COC(=O)c1ccccc1NC(=O)/C=C/c1ccco1	i	i	i	i	i	i	nt	nt	nt	nt	nt
COc1ccc(C(=O)Nc2nnc(SCC(=O)NCc3ccco3)s2)c(OC)c1	i	56.8	i	i	52.3	i	i	i	68.1	58.8	i
COc1ccc2nc(SCC(C)=O)c(C#N)cc2c1	i	69	i	61	60	i	i	72	92	72	52
COc1ccc(S(=O)(=O)N2CCc3ccccc32)cc1C(=O)N(CC(C)C)C1CCS(=O)(=O)C1 (stereo unspecified)	i	i	i	i	i	i	nt	nt	nt	nt	nt
O=C(Nc1nc2c(F)cc(F)cc2s1)c1ccco1	i	88	i	74	78	i	60	88	96	90	i
